Experimental data from ChEMBL document CHEMBL2346521, “Synthesis, structure-activity relationship studies, and identification of novel 5,6,7,8-tetrahydroimidazo[1,5-a]pyrazine derivatives as dual orexin receptor antagonists. Part 1” (Bioorg Med Chem Lett, 2013).

Legend:
[1] = molecular target: T1, Orexin/Hypocretin receptor type 1 (Homo sapiens, UniProt O43613); assay: Antagonist activity at human OX1 receptor expressed in CHO cells assessed as inhibition of orexin A-induced calcium influx by FLIPR assay; type: functional, cell-based
T1 sequence (O43613 whole entry): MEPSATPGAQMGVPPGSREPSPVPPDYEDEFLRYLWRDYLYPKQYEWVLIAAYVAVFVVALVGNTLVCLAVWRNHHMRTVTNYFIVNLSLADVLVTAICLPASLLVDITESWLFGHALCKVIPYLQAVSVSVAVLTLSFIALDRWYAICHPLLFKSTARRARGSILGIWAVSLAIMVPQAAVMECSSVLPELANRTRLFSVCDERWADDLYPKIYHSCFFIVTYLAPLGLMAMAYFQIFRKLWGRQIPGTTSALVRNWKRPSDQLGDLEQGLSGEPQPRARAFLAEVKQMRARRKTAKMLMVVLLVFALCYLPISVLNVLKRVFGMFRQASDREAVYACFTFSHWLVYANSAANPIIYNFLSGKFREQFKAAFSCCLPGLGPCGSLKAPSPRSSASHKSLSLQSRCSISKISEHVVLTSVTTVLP
How it was run: (§1)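 CHO cells stably expressing human OX1R or OX2R, loaded at 37 °C, 5% CO₂ with the calcium dye fluo-3 AM, then washed. Antagonist added at a range of concentrations before an approximately EC₈₀ orexin A challenge. Ca²⁺ mobilization read by FLIPR. IC₅₀ taken as the concentration giving 50% inhibition of the orexin A-induced calcium response, reported in nM.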

Orexin receptor type 2 = molecular target: T2, Orexin receptor type 2 (Homo sapiens, UniProt O43614); assay: Antagonist activity at human OX2 receptor expressed in CHO cells assessed as inhibition of orexin A-induced calcium influx by FLIPR assay; type: functional, cell-based; how it was run: as §1
T2 sequence (O43614 whole entry): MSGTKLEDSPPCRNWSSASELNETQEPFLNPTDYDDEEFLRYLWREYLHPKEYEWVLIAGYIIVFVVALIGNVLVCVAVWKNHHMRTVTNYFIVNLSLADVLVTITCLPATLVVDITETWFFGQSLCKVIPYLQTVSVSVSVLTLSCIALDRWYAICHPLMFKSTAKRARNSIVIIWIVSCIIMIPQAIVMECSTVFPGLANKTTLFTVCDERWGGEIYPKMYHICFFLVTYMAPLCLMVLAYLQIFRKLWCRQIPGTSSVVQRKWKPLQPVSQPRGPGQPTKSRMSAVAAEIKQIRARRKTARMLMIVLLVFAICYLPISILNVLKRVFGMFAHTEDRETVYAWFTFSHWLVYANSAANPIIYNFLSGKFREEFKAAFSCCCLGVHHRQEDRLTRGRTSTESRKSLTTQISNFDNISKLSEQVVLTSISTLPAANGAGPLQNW

[2] = Drug uptake in Wistar rat brain at 100 mg/kg, po after 3 hrs; type: ADME, organism-based; parameters: dose 100 mg/kg, route oral; details: read-out: Drug uptake
How it was run: (§2)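 Male Wistar rats dosed orally at 100 mg/kg. Brain and plasma sampled 3 h after dosing. Total compound levels given as nM and as ng/g (brain) or ng/ml (plasma). Brain/plasma ratio calculated from these total concentrations.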

[3] = Plasma concentration in Wistar rat at 100 mg/kg, po after 3 hrs; type: ADME, organism-based; parameters: dose 100 mg/kg, route oral; how it was run: as §2
[4] = Plasma protein binding in human; type: ADME, cell-free; details: read-out: PPB
[5] = Ratio of drug level in brain to plasma in Wistar rat at 100 mg/kg, po after 3 hrs; type: ADME, organism-based; parameters: dose 100 mg/kg, route oral; details: read-out: BPR; how it was run: as §2

With CCCc1nc(CC)n2c1C(CCc1ccc(C(F)(F)F)cc1)N([C@@H](C(=O)NC)c1ccccc1)CC2 (stereo partly specified) the IC50 [1] was greater than 10000 nM and the IC50 (Orexin receptor type 2) was 225 nM.

For CCc1nc(C(C)C)c2n1CCN([C@@H](C(=O)NC)c1ccccc1)C2CCc1ccc(C(F)(F)F)cc1 (stereo partly specified), the IC50 [1] was greater than 10000 nM and the IC50 (Orexin receptor type 2) was 2900 nM.

CCc1nc(C2CC2)c2n1CCN([C@@H](C(=O)NC)c1ccccc1)[C@H]2CCc1ccc(C(F)(F)F)cc1 showed an IC50 [1] of 4170 nM and an IC50 (Orexin receptor type 2) of 29 nM.

CCc1nc(Cl)c2n1CCN([C@@H](C(=O)NC)c1ccccc1)[C@H]2CCc1ccc(C(F)(F)F)cc1 gave a concentration at 3 h [2] of 303 nM, a concentration at 3 h [3] of 4.21 µM and an IC50 [1] of 40 nM. It also gave a fraction unbound [4] of 0.01, an IC50 (Orexin receptor type 2) of 9 nM and a Kp at 3 h [5] of 0.07.

Compound CCc1nc(Cl)c2n1CCN([C@@H](C(=O)NC)c1ccccc1)[C@@H]2CCc1ccc(C(F)(F)F)cc1 has an IC50 [1] of 283 nM and an IC50 (Orexin receptor type 2) of 107 nM.

Work on CCc1nc(C(F)(F)F)c2n1CCN([C@@H](C(=O)NC)c1ccccc1)[C@H]2CCc1ccc(C(F)(F)F)cc1 yielded an IC50 [1] of 1070 nM and an IC50 (Orexin receptor type 2) of 11 nM.

CCc1nc(SC)c2n1CCN([C@@H](C(=O)NC)c1ccccc1)[C@H]2CCc1ccc(C(F)(F)F)cc1 showed an IC50 [1] of 85 nM and an IC50 (Orexin receptor type 2) of 14 nM.

CCc1nc(C(=O)NC)c2n1CCN([C@@H](C(=O)NC)c1ccccc1)C2CCc1ccc(C(F)(F)F)cc1 (stereo partly specified) showed an IC50 [1] of 492 nM and an IC50 (Orexin receptor type 2) of 38 nM.

For CCc1nc(C(=O)N(C)C)c2n1CCN([C@@H](C(=O)NC)c1ccccc1)C2CCc1ccc(C(F)(F)F)cc1 (stereo partly specified), the IC50 [1] was 344 nM and the IC50 (Orexin receptor type 2) was 111 nM.

CNC(=O)[C@@H](c1ccccc1)N1CCn2c(C)nc(Cl)c2[C@@H]1CCc1ccc(C(F)(F)F)cc1 showed an IC50 [1] of 90 nM and an IC50 (Orexin receptor type 2) of 13 nM.

In the case of CCCc1nc(Cl)c2n1CCN([C@@H](C(=O)NC)c1ccccc1)[C@H]2CCc1ccc(C(F)(F)F)cc1, the IC50 [1] is reported as 459 nM and the IC50 (Orexin receptor type 2) is reported as 60 nM.

With CNC(=O)[C@@H](c1ccccc1)N1CCn2c(C(C)C)nc(Cl)c2[C@@H]1CCc1ccc(C(F)(F)F)cc1 the IC50 [1] was 313 nM and the IC50 (Orexin receptor type 2) was 11 nM.

CNC(=O)[C@@H](c1ccccc1)N1CCn2c(C3CC3)nc(Cl)c2[C@@H]1CCc1ccc(C(F)(F)F)cc1 gave a concentration at 3 h [2] of 385 nM, a concentration at 3 h [3] of 6.4 µM and an IC50 [1] of 31 nM. For the same compound, the fraction unbound [4] was 0.01, the IC50 (Orexin receptor type 2) was 9 nM and the Kp at 3 h [5] was 0.06.

With CNC(=O)[C@@H](c1ccccc1)N1CCn2c(CC3CC3)nc(Cl)c2[C@@H]1CCc1ccc(C(F)(F)F)cc1 the IC50 [1] was 1430 nM and the IC50 (Orexin receptor type 2) was 35 nM.

Compound CCc1nc(C)c2n1CCN([C@@H](C(=O)NC)c1ccccc1)C2CCc1ccc(C(F)(F)F)cc1 (mixture of isomers) has an IC50 [1] greater than 10000 nM and an IC50 (Orexin receptor type 2) of 24 nM.

Work on CCc1nc(CC)n2c1C(CCc1ccc(C(F)(F)F)cc1)N([C@@H](C(=O)NC)c1ccccc1)CC2 (mixture of isomers) yielded an IC50 [1] greater than 10000 nM and an IC50 (Orexin receptor type 2) of 20 nM.

CCc1nc(I)c2n1CCN([C@@H](C(=O)NC)c1ccccc1)C2CCc1ccc(C(F)(F)F)cc1 (mixture of isomers) showed an IC50 [1] of 717 nM and an IC50 (Orexin receptor type 2) of 23 nM.

Compound CCc1nc(OC)c2n1CCN([C@@H](C(=O)NC)c1ccccc1)C2CCc1ccc(C(F)(F)F)cc1 (mixture of isomers) has an IC50 [1] of 134 nM and an IC50 (Orexin receptor type 2) of 73 nM.

In the case of CCOc1nc(CC)n2c1C(CCc1ccc(C(F)(F)F)cc1)N([C@@H](C(=O)NC)c1ccccc1)CC2 (mixture of isomers), the IC50 [1] is reported as 3980 nM and the IC50 (Orexin receptor type 2) is reported as 2750 nM.

CCc1nc(C#N)c2n1CCN([C@@H](C(=O)NC)c1ccccc1)C2CCc1ccc(C(F)(F)F)cc1 (mixture of isomers) showed an IC50 [1] of 537 nM and an IC50 (Orexin receptor type 2) of 10 nM.

With CCc1nc(C(N)=O)c2n1CCN([C@@H](C(=O)NC)c1ccccc1)C2CCc1ccc(C(F)(F)F)cc1 (mixture of isomers) the IC50 [1] was greater than 10000 nM and the IC50 (Orexin receptor type 2) was 194 nM.

For CNC(=O)[C@@H](c1ccccc1)N1CCn2c(COC)nc(Cl)c2[C@@H]1CCc1ccc(C(F)(F)F)cc1 (mixture of isomers), the IC50 [1] was 1650 nM and the IC50 (Orexin receptor type 2) was 25 nM.

In the case of CCc1ncc2n1CCN([C@@H](C(=O)NC)c1ccccc1)C2CCc1ccc(C(F)(F)F)cc1 (mixture of isomers), the IC50 [1] is reported as greater than 10000 nM and the IC50 (Orexin receptor type 2) is reported as 194 nM.

In the case of C=Cc1nc(CC)n2c1C(CCc1ccc(C(F)(F)F)cc1)N([C@@H](C(=O)NC)c1ccccc1)CC2 (single isomer, unassigned), the IC50 [1] is reported as 150 nM and the IC50 (Orexin receptor type 2) is reported as 23 nM.
